High-throughput results: PubChem, Johns Hopkins Ion Channel Center
An excerpt weighted towards active compounds, which were near 3.5% of everything screened.
MrgX1 antagonist – human MrgX1 receptor antagonism, primary screen | 1.3% of 310,000 active | MRGX1-HEK293 calcium flux, Fluo-4, BAM8-22 antagonism; hits give low values | Q96LB2 | AID 588676 | B-score at 10 µM;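 active = calcium-response B-score plate-corrected more than 3 library SD below zero, starting fluorescence within 5 deviations, no agonist response on first addition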;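 note: peak minus trough fluorescence over baseline after final BAM8-22 challenge near maximal dose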
Target sequence (Q96LB2 whole entry, looked up): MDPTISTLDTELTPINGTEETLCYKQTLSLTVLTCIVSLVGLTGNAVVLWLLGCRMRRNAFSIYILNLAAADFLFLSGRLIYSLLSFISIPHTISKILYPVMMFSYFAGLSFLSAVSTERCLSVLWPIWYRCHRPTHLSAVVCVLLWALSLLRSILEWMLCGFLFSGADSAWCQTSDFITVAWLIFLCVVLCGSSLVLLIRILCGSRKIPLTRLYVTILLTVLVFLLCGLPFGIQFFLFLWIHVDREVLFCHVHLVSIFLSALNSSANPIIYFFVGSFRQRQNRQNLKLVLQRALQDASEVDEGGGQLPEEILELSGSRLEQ
MrgX1 allo act – human MrgX1 positive allosteric modulation, primary screen; Q96LB2; MrgX1-HEK293, Fluo-4 calcium flux, FDSS; hits give high values; B-score at 10 µM; 0.63% of 310,000 active; AID 588675;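 active = plate-corrected calcium response at least 3 library SD above typical, normal starting fluorescence, not activating the receptor alone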;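 note: compound read alongside a low EC10 to EC30 dose of BAM8-22 agonist; peak minus trough fluorescence over baseline measured at the second addition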
RGS4 pot – potentiators or activators of RGS4; HEK293 M3R/inducible RGS4, carbachol calcium flux Fluo4; hits give low values; B-score at 10 µM; 0.92% of 310,000 active; AID 463111;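 active = B-score of the integrated calcium signal more than 4 SD below the library mean, with starting fluorescence not abnormally high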;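 note: negative B-score means reduced calcium response which marks RGS4 activation or potentiation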
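test system = M3R-expressing HEK293 line, RGS4 induced by doxycycline | probe or stimulus = carbachol at ECmax as muscarinic agonist stimulus | timing = dye loading 30 min 37 °C, buffer rest 30 min RT | signal = calcium dye Fluo4 fluorescence | evaluation = B score from integrated fluorescence ratio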
MrgX1 agonist – human MrgX1 receptor agonism, primary screen; Q96LB2; B-score at 10 µM; 0.44% of 310,000 active; AID 588627; MrgX1-HEK293 cells, Fluo-4 calcium fluorescence, agonist mode; hits give high values;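 active = calcium response B-score plate-corrected fluorescence ratio at least 3 library SD, with starting fluorescence B-score inside 5 SD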
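Material – MrgX1-expressing HEK293 cells · Input – 15,000 cells seeded per well · Dosing – compound as first of three additions · Times – overnight seeding, then 1 h dark dye loading · Measured by – kinetic Fluo-4 NW fluorescence of intracellular calcium · Read-out – B-scored fluorescence response ratio · Benchmarks – positive and negative control wells on each plate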
RGS4 block – human RGS4 inhibition; P49798; B-score at 10 µM; 0.45% of 310,000 active; HEK293 M3R/RGS4 inducible, Fluo-4 calcium flux; hits give high values; triggered by carbachol at its EC20;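 active = B-score, a plate-corrected calcium signal, over three deviations above library mean, with baseline fluorescence within five deviations of library mean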;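 note: RGS4 expression induced by doxycycline in cells with stable M3 receptor; B-score is computed from the integrated fluorescence ratio over baseline after carbachol; higher B-score means a larger calcium signal and so more RGS4 inhibition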
Target sequence (P49798 whole entry, looked up): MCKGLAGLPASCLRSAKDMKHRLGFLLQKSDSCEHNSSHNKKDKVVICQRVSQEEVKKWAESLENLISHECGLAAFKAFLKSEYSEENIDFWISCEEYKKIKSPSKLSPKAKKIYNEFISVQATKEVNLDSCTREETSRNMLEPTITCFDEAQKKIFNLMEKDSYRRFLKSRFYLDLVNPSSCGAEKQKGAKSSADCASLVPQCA
RGS4 inh valid – validation of RGS4 inhibitors; shares compounds with RGS4 block; HEK293 M3R/RGS4, carbachol calcium Fluo-4 fluorescence; carbachol added at its EC20; 0 = buffer wells, 100 = carbachol control; calcium response, % at 10 µM; 65% of 1,700 active; AID 492999;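 active = duplicate-averaged calcium response above the buffer-only control mean plus 5 SD of those controls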;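 note: integrated fluorescence ratio F max minus min over baseline F0; higher response in RGS4-induced cells means RGS4 inhibition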
RGS4 uninduced – checks RGS4 inhibitor effects in non-induced HEK293 M3R cells; AID 493000; carbachol calcium Fluo-4; submaximal (EC20) carbachol stimulus; buffer wells 0%, carbachol control wells 100%; 20% of 1,900 active; shares compounds with RGS4 block; activity (percent), % at 10 µM; call rule not given here;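 note: RGS4 induction absent so cells express M3R without RGS4; higher means more calcium signal and flags a non-specific hit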
M3R basal Ca ctr – second RGS4 inhibitor counter-screen in uninduced cells lacking carbachol | HEK293 M3R/RGS4 non-induced, Fluo-4 calcium, no carbachol; normalised: buffer wells 0%, carbachol wells 100% | 22% of 1,900 active | shares compounds with RGS4 block | calcium response (agonist-mode artifact), % at 10 µM | AID 493001;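 active = duplicate-averaged calcium rise in uninduced cells above buffer wells' mean plus 5 SD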
* = called active by the depositor; i = inactive; nt = no result shown.

SMILES | MrgX1 antagonist | MrgX1 allo act | RGS4 pot | MrgX1 agonist | RGS4 block | RGS4 inh valid | RGS4 uninduced | M3R basal Ca ctr
N#C/C(=C/c1ccc(O)c(O)c1)C(=O)NCc1ccc(Cl)cc1 | i | 13* | i | i | 7.6* | i | i | i
COc1ccc(-n2c(O)c(/C=N/Nc3nc(C)cc(C)n3)c3ccccc3c2=O)cc1OC | i | i | i | i | i | nt | nt | nt
Cc1ccc(NC2=NCC(=O)N2CCc2ccccc2)cc1C | i | i | i | i | i | nt | nt | nt
Cc1nnc(NC(=O)CSc2nnc3c(n2)[nH]c2ccc(Br)cc23)s1 | i | i | i | i | i | nt | nt | nt
S=c1[nH]nc(-c2cccs2)n1/N=C/c1c(Cl)cccc1Cl | i | i | i | i | 11* | 17%* | i | i
Cc1cc(N=Cc2c(O)ccc3cc(Br)ccc23)no1 | i | i | i | i | 9.9* | i | i | 24%*
O=c1[nH]c(=O)n(Cc2ccco2)c2c1C(C(F)(F)F)(C(F)(F)F)N=C(c1ccc(F)cc1)N2 | i | i | i | i | i | i | i | i
CC(=O)CCS(=O)(=O)c1ccc(Oc2ccc(S(=O)(=O)CCC(C)=O)cc2)cc1 | i | i | i | i | 5.2* | 22%* | i | i
O=C(/C=C/c1cccc([N+](=O)[O-])c1)n1cnc2ccccc21 | nt | nt | i | nt | 7.9* | 19%* | i | i
COCCNC(=S)N(CCCN(C)C)Cc1cc2cc3c(cc2[nH]c1=O)OCCO3 | i | i | i | i | i | i | i | i
O=C(c1ccco1)N1CCN(c2ncnc3c(-c4ccccc4)nsc23)CC1 | i | i | i | i | i | nt | i | i
Cc1ccc(-c2csc(NC(=O)CSc3nc(C)cc(=O)[nH]3)n2)cc1 | i | i | i | i | 13* | 12%* | i | i
CCOc1ccc(-c2nnc(Nc3ccc(OC)c(C(=O)N4CCCCC4)c3)c3ccccc23)cc1 | i | i | i | i | i | i | i | i
O=c1c2c(-c3ccccc3)csc2ncn1/N=C/c1ccc(O)c([N+](=O)[O-])c1 | i | i | i | i | i | nt | nt | nt
CC(C)CN1CCN(Cc2nc3ccccc3s2)CC1CCO (stereo not drawn) | i | i | i | i | i | nt | nt | nt
COc1ccc(-c2csc(NC(=O)c3ccccc3C(=O)O)n2)cc1 | i | i | i | i | i | nt | nt | nt
COc1ccccc1NC(=O)c1cc2c(=O)n(C)c3ccccc3c2n1C | i | i | i | i | i | nt | nt | nt
COCCCNC(=O)CN1C(=O)COc2ccc(S(=O)(=O)N3CCOCC3)cc21 | i | i | i | i | i | i | i | i
CC(C)n1cc(C(=O)N2CCCC(N3CCN(c4cccc(Cl)c4)CC3)C2)cn1 (stereo not drawn) | i | i | i | i | i | nt | nt | nt
CC1=NN(c2cccc(C(=O)O)c2)C(=O)/C1=C\C=C\c1ccco1 | i | i | i | i | 9.8* | 16%* | 34%* | i
COc1ccc(-c2cc(C(F)(F)F)n3nc(C(=O)NCc4ccco4)cc3n2)cc1 | i | i | i | i | i | nt | i | i
COc1ccc(N2C(=O)CC(N3CCN(S(=O)(=O)c4c(F)cccc4F)CC3)C2=O)cc1OC (stereo not drawn) | i | i | i | i | 6.8* | 9.0%* | i | i
COc1ccc(C(F)(F)F)cc1N/C=C/c1nnnn1-c1ccc2ccccc2c1 | i | i | i | i | i | nt | nt | nt
Cc1cc(C)c(NC(=O)COC(=O)C2CCN(c3ccc(C(F)(F)F)cn3)CC2)c(Cl)c1 | i | i | i | i | i | nt | nt | nt
CCOC(=O)N1CCN(c2c(N3CCOCC3)c(=O)c2=O)CC1 | i | i | i | i | i | nt | nt | nt
SMILES | MrgX1 antagonist | MrgX1 allo act | RGS4 pot | MrgX1 agonist | RGS4 block | RGS4 inh valid | RGS4 uninduced | M3R basal Ca ctr
Cc1ccc2[nH]c3c(c2c1)CN(C(=O)CN1c2ccc(F)cc2CCC1C)CC3 (stereo not drawn) | i | i | i | i | 9* | 23%* | i | i
Cc1ccc(S(=O)(=O)NCCC(=O)OCC(=O)N2CCCC2=O)cc1C | i | i | i | i | i | nt | nt | nt
O=C(NNC(=S)Nc1ccc(Cl)cc1Cl)c1ccc(N2CCOCC2)c([N+](=O)[O-])c1 | i | i | i | i | 5.2* | 9.5%* | 34%* | i
CCOC(=O)c1ccc2c(c1)N(CC(=O)N1CCCC1)C(=O)C(C)(C)O2 | i | i | i | i | i | nt | nt | nt
COc1ccccc1C(CNC(=O)C(CCSC)NS(=O)(=O)c1ccccc1F)N1CCCC1 (stereo not drawn) | i | i | i | i | i | nt | nt | nt
O=C(/C=C/c1ccc(F)cc1)NCc1ccco1 | i | i | i | i | i | nt | nt | nt
CCCCN(C1CCS(=O)(=O)C1)S(=O)(=O)c1cc(C)ccc1C (stereo not drawn) | i | i | i | i | i | nt | nt | nt
O=C(c1ccc(Br)cc1)N1CCCc2ccccc21 | i | i | i | i | i | nt | nt | nt
COc1ccc(Cl)cc1NC(=O)c1cc(-c2ccc(C)cc2O)n[nH]1 | i | i | i | i | i | nt | i | i
Cc1cc(OC(C)C(=O)NCC2CCC(C(=O)O)CC2)c2c(C)cc(=O)oc2c1 (stereo not drawn) | i | i | i | i | i | nt | nt | nt
Oc1c(Br)cc(Br)cc1C=Nc1ccc2c(c1)OCCO2 | i | i | i | i | 5.8* | i | i | 74%*
O=C(C1=C(O)/C(=C/c2ccc(O)cc2)CCC1)C(F)(F)F | i | i | i | i | 5.2* | i | i | i
C=CCn1c(SCc2ccc(F)cc2)nnc1-c1sc2nc(C)cc(C)c2c1N | i | i | i | i | i | nt | nt | nt
CN(C(=O)C1CCC(=O)N(CCc2ccc(Cl)cc2)C1)C1CCOCC1 (stereo not drawn) | i | i | i | i | i | nt | nt | nt
Cc1ccc(NC(=O)C(=Cc2ccc(C(=O)O)cc2)C(=O)Nc2ccc(C)cc2C)c(C)c1 | i | i | i | i | 11* | 18%* | i | i
